Measurements: paper PMC3594472 (Bioorganic & medicinal chemistry letters, 2013)

Columns and labels:
human M1 (hM1) receptor [1] = biological target: T1, human M1 (hM1) receptor (Homo sapiens, UniProt P11229); assay: hM1 PAM functional activity; assay type: cell-based; conditions: for hM1 PAM activity (in words): concentrations up to 30 µM
T1 sequence (P11229 1-460): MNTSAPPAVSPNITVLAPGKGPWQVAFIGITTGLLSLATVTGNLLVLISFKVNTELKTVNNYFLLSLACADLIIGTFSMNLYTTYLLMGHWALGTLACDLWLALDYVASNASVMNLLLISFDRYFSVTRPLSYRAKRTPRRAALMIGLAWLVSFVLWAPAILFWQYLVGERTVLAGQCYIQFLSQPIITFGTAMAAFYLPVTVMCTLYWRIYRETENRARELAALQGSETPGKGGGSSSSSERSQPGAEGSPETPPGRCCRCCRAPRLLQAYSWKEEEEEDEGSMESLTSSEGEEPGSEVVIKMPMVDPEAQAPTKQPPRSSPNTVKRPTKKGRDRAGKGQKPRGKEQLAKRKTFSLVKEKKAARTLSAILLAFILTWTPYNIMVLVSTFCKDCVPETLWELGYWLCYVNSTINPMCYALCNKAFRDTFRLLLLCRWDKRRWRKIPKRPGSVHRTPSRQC
Procedure, shortened: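 Human M1 PAM functional assay. Test compound was run at concentrations up to a top level of 30 µM. Efficacy is expressed as percent of the maximal acetylcholine response. Where hM1 EC50 is listed as >10, the figure given is the percent maximal ACh response with test compound at 30 µM. Values are mean ± standard error of the mean of at least three independent determinations, each performed in triplicate.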

[2] = test system: all five human muscarinic acetylcholine receptors; assay: Muscarinic selectivity profiling, human receptors; assay type: cell-based; conditions: up to the highest concentration tested (30 µM)
[3] = test system: all five rat muscarinic acetylcholine receptors; assay: Muscarinic selectivity profiling, rat receptors; assay type: cell-based; conditions: up to the highest concentration tested (30 µM)
human M1 (hM1) receptor [4] = biological target: T1, human M1 (hM1) receptor; conditions: previously reported value; ref 7b; cited from earlier work

hM1 PAM activity (in words) (human M1 (hM1) receptor [1]) | Structure (SMILES) | further results
inactive | CN1CCCC12C(=O)N(Cc1ccc(Br)cc1)c1ccccc12 (stereo not drawn) [Compound 14] | 
inactive | Cc1nn(C)c(C)c1-c1ccc(CN2C(=O)C3(CCN(C4CCCC4)C3)c3ccccc32)c(F)c1 (stereo not drawn) [Compound 20d] | 
 | Cn1cc(-c2ccc(CN3C(=O)C4(OCCO4)c4ccccc43)c(F)c2)cn1 [Compound 3] | selectivity across human muscarinic receptors (M1-M5) [2]: completely selective for the M1 receptors; selectivity across rat muscarinic receptors (M1-M5) [3]: completely selective for the M1 receptors
 | CN1CCC2(C1)C(=O)N(Cc1ccc(-c3cnn(C)c3)cc1F)c1ccccc12 (stereo not drawn) [Compound 18d] | selectivity across human muscarinic receptors (M1-M5) [2]: completely selective for the M1 receptors; selectivity across rat muscarinic receptors (M1-M5) [3]: completely selective for the M1 receptors; pEC50 (human M1 (hM1) receptor [1]; Table 1, hM1 PAM, mean ± SEM): 5.49 ± 0.10
lacked any PAM activity | Cn1cc(-c2ccc(CN3C(=O)C4(CCNC4)c4ccccc43)c(F)c2)cn1 (stereo not drawn) [Compound 18e] | 
eliminated PAM activity | Cc1c(-c2ccc(CN3C(=O)C4(CCN(C5CCCC5)C4)c4ccccc43)c(F)c2)cnn1C (stereo not drawn) [Compound 20c] | 
inactive | Cn1cc(-c2ccc(CN3C(=O)C4(CCN(c5ccccc5)C4)c4ccccc43)c(F)c2)cn1 (stereo not drawn) [Compound 19s] | 
 | Cn1cc(-c2ccc(CN3C(=O)C(=O)c4ccccc43)c(F)c2)cn1 [ML137] | %AChmax (human M1 (hM1) receptor [4]): 65%
inactive | O=C1N(Cc2ccc(Br)cc2)c2ccccc2C12CCCO2 (stereo not drawn) [Compound 17] | 
low micro-molar activity | Cn1cc(-c2ccc(CN3C(=O)C4(CCN(c5ncccn5)C4)c4ccccc43)c(F)c2)cn1 (stereo not drawn) [Compound 19t] | 
inactive | O=C1N(Cc2ccc(Br)cc2)c2ccccc2C12CCCN2 (stereo not drawn) [Compound 13] | 

Structure (SMILES) | hM1 PAM activity (in words) (human M1 (hM1) receptor [1]) | further results
C[Si](C)(C)C1COC2(C1)C(=O)N(Cc1ccc(Br)cc1)c1ccccc12 (stereo not drawn) [Compound 16] | inactive | 
